ChEMBL document CHEMBL3593194, “BN/CC isosterism in borazaronaphthalenes towards phosphodiesterase 10A (PDE10A) inhibitors” (Bioorg Med Chem, 2015)

How the values were obtained:
[1] = Intrinsic clearance in rat liver microsomes; assay type: ADME; details: read-out: CLH (converted)
[2] = target: T1, cAMP and cAMP-inhibited cGMP 3',5'-cyclic phosphodiesterase 10A (Homo sapiens, UniProt Q9Y233); experiment: Inhibition of PDE10A (unknown origin) at 10 uM
Procedure, shortened: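 Potency against PDE10A is given as the concentration giving 50% inhibition (IC50, nM). Where no IC50 was obtained, the value is percent inhibition at 10 μM.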

[3] = target: T1, cAMP and cAMP-inhibited cGMP 3',5'-cyclic phosphodiesterase 10A; experiment: Inhibition of PDE10A (unknown origin)
[4] = target: T1, cAMP and cAMP-inhibited cGMP 3',5'-cyclic phosphodiesterase 10A; experiment: Inhibition of PDE10A (unknown origin) at 2 uM

T1 sequence (Q9Y233 whole entry): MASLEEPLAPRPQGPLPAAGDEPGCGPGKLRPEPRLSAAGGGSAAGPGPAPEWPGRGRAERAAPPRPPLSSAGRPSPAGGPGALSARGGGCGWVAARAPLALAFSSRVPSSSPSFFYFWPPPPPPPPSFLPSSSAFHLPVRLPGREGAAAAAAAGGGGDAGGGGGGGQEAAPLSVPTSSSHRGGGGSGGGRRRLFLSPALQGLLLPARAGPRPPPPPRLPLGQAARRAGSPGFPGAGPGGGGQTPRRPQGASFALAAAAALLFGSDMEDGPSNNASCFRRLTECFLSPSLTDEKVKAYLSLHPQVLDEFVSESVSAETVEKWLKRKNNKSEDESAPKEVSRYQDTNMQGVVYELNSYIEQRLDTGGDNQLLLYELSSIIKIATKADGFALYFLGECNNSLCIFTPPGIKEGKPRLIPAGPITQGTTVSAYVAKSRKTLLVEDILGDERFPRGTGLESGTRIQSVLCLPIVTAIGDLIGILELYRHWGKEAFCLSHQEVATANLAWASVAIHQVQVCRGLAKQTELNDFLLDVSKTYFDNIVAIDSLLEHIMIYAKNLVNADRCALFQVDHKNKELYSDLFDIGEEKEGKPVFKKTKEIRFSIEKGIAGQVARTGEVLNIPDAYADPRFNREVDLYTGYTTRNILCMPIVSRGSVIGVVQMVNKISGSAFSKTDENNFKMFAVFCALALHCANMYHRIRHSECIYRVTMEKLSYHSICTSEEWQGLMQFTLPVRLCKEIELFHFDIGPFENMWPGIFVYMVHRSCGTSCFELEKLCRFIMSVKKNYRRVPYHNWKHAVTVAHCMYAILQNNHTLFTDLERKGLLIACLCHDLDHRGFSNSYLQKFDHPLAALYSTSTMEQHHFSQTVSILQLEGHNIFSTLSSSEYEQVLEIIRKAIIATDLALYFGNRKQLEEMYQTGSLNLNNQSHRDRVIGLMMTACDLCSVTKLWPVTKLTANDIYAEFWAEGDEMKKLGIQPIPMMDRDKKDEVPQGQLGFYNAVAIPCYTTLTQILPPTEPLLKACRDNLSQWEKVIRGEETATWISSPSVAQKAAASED

| CLint scaled [1] | inhibition [2] | IC50 [3] | inhibition [4] | SMILES |
| --- | --- | --- | --- | --- |
| 30 mL/min/kg | 4% |  |  | CN(C(=O)c1cc(-c2ccccn2)[nH]n1)c1ccc(OCc2ccc3ccccc3c2)cc1 |
| 48.3 mL/min/kg | 5% |  |  | CN(C(=O)c1ccc2ncsc2c1)c1ccc(OCc2ccc3ccccc3c2)cc1 |
| 25 mL/min/kg |  | 64 nM |  | CN(C(=O)c1cc(-c2ccccn2)[nH]n1)c1ccc(OCB2C=Cc3ccccc3N2)cc1 |
| 15 mL/min/kg |  |  |  | CN(C(=O)c1ccncc1)c1ccc(OCc2ccc3ccccc3n2)cc1 |
| 83.3 mL/min/kg | 25% |  |  | Cn1cc(-c2ccncc2)c(-c2ccc(OCc3ccc4ccccc4c3)cc2)n1 |
| > 283 mL/min/kg | 2% |  |  | CN(C(=O)c1csc(-c2cccnc2)n1)c1ccc(OCc2ccc3ccccc3c2)cc1 |
| > 283 mL/min/kg |  | 170 nM |  | CN(C(=O)c1csc(-c2cccnc2)n1)c1ccc(OCc2ccc3ccccc3n2)cc1 |
| 31.7 mL/min/kg |  |  |  | Cn1cc(-c2ccncc2)c(-c2ccc(OCc3ccc4ccccc4n3)cc2)n1 [MARDEPODECT] |
| 73.3 mL/min/kg | 45% |  |  | CN(C(=O)c1ccc2ncsc2c1)c1ccc(OCB2C=Cc3ccccc3N2)cc1 |
| 21.7 mL/min/kg |  |  |  | CN(C(=O)c1cc(-c2ccccc2)n[nH]1)c1ccc(OCc2ccc3ccccc3n2)cc1 |
| 5.67 mL/min/kg |  | 1800 nM |  | CN(C(=O)c1cc(-c2ccccc2)n[nH]1)c1ccc(OCB2C=Cc3ccccc3N2)cc1 |
| 75 mL/min/kg |  |  | 2% | CN(C(=O)c1ccncc1)c1ccc(OCc2ccc3ccccc3c2)cc1 |
| 41.7 mL/min/kg | 48% |  |  | Cn1cc(-c2ccncc2)c(-c2ccc(OCB3C=Cc4ccccc4N3)cc2)n1 |
| 115 mL/min/kg | 11% |  |  | CN(C(=O)c1ccncc1)c1ccc(OCB2C=Cc3ccccc3N2)cc1 |
| 6.83 mL/min/kg | 3% |  |  | CN(C(=O)c1cc(-c2ccccc2)n[nH]1)c1ccc(OCc2ccc3ccccc3c2)cc1 |
| 31.7 mL/min/kg |  |  |  | CN(C(=O)c1ccc2ncsc2c1)c1ccc(OCc2ccc3ccccc3n2)cc1 |
| 35 mL/min/kg |  |  |  | CN(C(=O)c1cc(-c2ccccn2)n[nH]1)c1ccc(OCc2ccc3ccccc3n2)cc1 |
| > 283 mL/min/kg |  | 330 nM |  | CN(C(=O)c1csc(-c2cccnc2)n1)c1ccc(OCB2C=Cc3ccccc3N2)cc1 |
